Measured values: ChEMBL document CHEMBL3739271, “Synthesis and evaluation of a series of resveratrol analogues as potent anti-cancer agents that target tubulin” (2015)
Active and inactive are the calls of the source. The calls are words filed in the database; no cut-off is given here.

Tests used:
CCRF-CEM = assay: Cytotoxicity against human CCRF-CEM cells by SRB assay; format: functional
Procedure, shortened: (§1)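 NCI 60 human tumor cell line panel, sulforhodamine B (SRB) protein-stain read-out. Compounds were first screened at a single dose of 10^-5 M, and selected compounds were then tested in a five-dose format. GI50 is the drug concentration giving a 50% reduction in net protein increase relative to control cells.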

[1] = Cytotoxicity against human HL-60(TB) cells by SRB assay; format: functional
Procedure, shortened: (§2)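 NCI 60-cell-line panel using sulforhodamine B protein stain. Initial single-dose screen at 10^-5 M, then five-dose testing. GI50 is the drug concentration giving a 50% reduction in net protein increase relative to control cells.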

K562 = assay: Cytotoxicity against human K562 cells by SRB assay; format: functional; procedure, shortened: as §1
[2] = Cytotoxicity against human MOLT4 cells by SRB assay; format: functional; settings: MOLT-4; procedure, shortened: as §1
[3] = Cytotoxicity against human RPMI8226 cells by SRB assay; format: functional; settings: RPMI-8226; procedure, shortened: as §1
SR = assay: Cytotoxicity against human SR cells by SRB assay; format: functional; procedure, shortened: as §1
A549 = assay: Cytotoxicity against human A549 cells by SRB assay; format: functional; procedure, shortened: as §1
[4] = Cytotoxicity against human HOP62 cells by SRB assay; format: functional; settings: HOP-62; procedure, shortened: as §1
[5] = Cytotoxicity against human HOP92 cells by SRB assay; format: functional; settings: HOP-92; procedure, shortened: as §1
NCI-H23 = assay: Cytotoxicity against human NCI-H23 cells by SRB assay; format: functional; procedure, shortened: as §1
NCI-H522 = assay: Cytotoxicity against human NCI-H522 cells by SRB assay; format: functional; procedure, shortened: as §1
[6] = Cytotoxicity against human COLO205 cells by SRB assay; format: functional; settings: COLO 205; procedure, shortened: as §1
[7] = Cytotoxicity against human HCC2998 cells by SRB assay; format: functional; settings: HCC 2998; procedure, shortened: as §1
[8] = Cytotoxicity against human HCT116 cells by SRB assay; format: functional; settings: HCT-116; procedure, shortened: as §1
[9] = Cytotoxicity against human HCT15 cells by SRB assay; format: functional; settings: HCT-15; procedure, shortened: as §1
HT-29 = assay: Cytotoxicity against human HT-29 cells by SRB assay; format: functional; procedure, shortened: as §1
KM12 = assay: Cytotoxicity against human KM12 cells by SRB assay; format: functional; procedure, shortened: as §1
[10] = Cytotoxicity against human SW620 cells by SRB assay; format: functional; settings: SW-620; procedure, shortened: as §1
[11] = Cytotoxicity against human SF268 cells by SRB assay; format: functional; settings: SF-268; procedure, shortened: as §1
[12] = Cytotoxicity against human SF295 cells by SRB assay; format: functional; settings: SF-295; procedure, shortened: as §1
[13] = Cytotoxicity against human SF539 cells by SRB assay; format: functional; settings: SF-539; procedure, shortened: as §1
[14] = Cytotoxicity against human SNB19 cells by SRB assay; format: functional; settings: SNB-19; procedure, shortened: as §1
[15] = Cytotoxicity against human SNB75 cells by SRB assay; format: functional; settings: SNB-75; procedure, shortened: as §1
U-251 = assay: Cytotoxicity against human U251 cells by SRB assay; format: functional; procedure, shortened: as §1
[16] = Cytotoxicity against human LOXIMVI cells by SRB assay; format: functional; settings: LOX IMVI; procedure, shortened: as §2
M14 = assay: Cytotoxicity against human M14 cells by SRB assay; format: functional; procedure, shortened: as §1
MDA-MB-435 = assay: Cytotoxicity against human MDA-MB-435 cells by SRB assay; format: functional; procedure, shortened: as §1
SK-MEL-28 = assay: Cytotoxicity against human SK-MEL-28 cells by SRB assay; format: functional; procedure, shortened: as §1
SK-MEL-5 = assay: Cytotoxicity against human SK-MEL-5 cells by SRB assay; format: functional; procedure, shortened: as §1
[17] = Cytotoxicity against human UACC62 cells by SRB assay; format: functional; settings: UACC-62; procedure, shortened: as §1
[18] = Cytotoxicity against human IGROV1 cells by SRB assay; format: functional; settings: IGROV-1; procedure, shortened: as §2
[19] = Cytotoxicity against human OVCAR3 cells by SRB assay; format: functional; settings: OVCAR-3; procedure, shortened: as §1
[20] = Cytotoxicity against human OVCAR4 cells by SRB assay; format: functional; settings: OVCAR-4; procedure, shortened: as §1
NCI/ADR-RES = assay: Cytotoxicity against human NCI/ADR-RES cells by SRB assay; format: functional; procedure, shortened: as §1
[21] = Cytotoxicity against human SKOV3 cells by SRB assay; format: functional; settings: SK-OV-3; procedure, shortened: as §1
786-0 = assay: Cytotoxicity against human 786-0 cells by SRB assay; format: functional; procedure, shortened: as §1
A498 = assay: Cytotoxicity against human A498 cells by SRB assay; format: functional; procedure, shortened: as §1
ACHN = assay: Cytotoxicity against human ACHN cells by SRB assay; format: functional; procedure, shortened: as §1
[22] = Cytotoxicity against human UO31 cells by SRB assay; format: functional; settings: UO-31; procedure, shortened: as §1
MCF7 = assay: Cytotoxicity against human MCF7 cells by SRB assay; format: functional; procedure, shortened: as §1
MDA-MB-231 = assay: Cytotoxicity against human MDA-MB-231 cells by SRB assay; format: functional; procedure, shortened: as §1
[23] = Cytotoxicity against human Hs578T cells by SRB assay; format: functional; settings: Hs-578T; procedure, shortened: as §1
MDA-MB-468 = assay: Cytotoxicity against human MDA-MB-468 cells by SRB assay; format: functional; procedure, shortened: as §1
MV4-11 [24] = assay: Anti-leukemia activity against human MV4-11 cells after 48 hrs by Annexin-V staining; format: functional; settings: MV4-11, 48 h, read-out: LD50 (the source's name)
Procedure, shortened: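 MV4-11 AML cells exposed to increasing compound concentrations for 24 and 48 h. Viability measured by Annexin V/7-AAD staining and expressed as percent Annexin V-/7-AAD- cells relative to control. N = 5, error bars SD. LD50 values derived from these curves.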

SK-MEL-2 = assay: Cytotoxicity against human SK-MEL-2 cells by SRB assay; format: functional; procedure, shortened: as §1
CAKI-1 = assay: Cytotoxicity against human CAKI-1 cells by SRB assay; format: functional; procedure, shortened: as §1
MV4-11 [25] = assay: Inhibition of alpha-tubulin polymerization in human MV4-11 cells at 25 to 100 nM after 2 hrs by Western blotting; format: cell-based
Procedure, shortened: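 MV4-11 cells treated for 2 hours at 25, 50 and 100 nM. Microtubule polymerization then assessed by immunoblot.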

COc1ccc(/C=C(\C#N)c2ccc(OC)c(OC)c2)cc1O
GI50 (CCRF-CEM): 0.03 µM
GI50 [1]: 0.03 µM
GI50 (K562): 0.02 µM
GI50 [2]: 0.05 µM
GI50 [3]: 0.04 µM
GI50 (SR): 0.02 µM
GI50 (A549): 0.21 µM
GI50 [4]: 0.03 µM
GI50 [5]: 1.69 µM
GI50 (NCI-H23): 0.07 µM
GI50 (NCI-H522): < 0.01 µM
GI50 [6]: 1.24 µM
GI50 [7]: 1.81 µM
GI50 [8]: 0.04 µM
GI50 [9]: 0.04 µM
GI50 (HT-29): 0.57 µM
GI50 (KM12): 0.02 µM
GI50 [10]: 0.04 µM
GI50 [11]: 0.06 µM
GI50 [12]: 0.1 µM
GI50 [13]: 0.02 µM
GI50 [14]: 0.05 µM
GI50 [15]: 0.02 µM
GI50 (U-251): 0.04 µM
GI50 [16]: 0.06 µM
GI50 (M14): 0.03 µM
GI50 (MDA-MB-435): < 0.01 µM
GI50 (SK-MEL-28): 1.11 µM
GI50 (SK-MEL-5): 0.04 µM
GI50 [17]: 0.02 µM
GI50 [18]: 0.06 µM
GI50 [19]: 0.02 µM
GI50 [20]: 1.56 µM
GI50 (NCI/ADR-RES): 0.02 µM
GI50 [21]: 0.05 µM
GI50 (786-0): 0.36 µM
GI50 (A498): 0.02 µM
GI50 (ACHN): 0.08 µM
GI50 [22]: 0.06 µM
GI50 (MCF7): 0.03 µM
GI50 (MDA-MB-231): 0.04 µM
GI50 [23]: 0.03 µM
GI50 (MDA-MB-468): 0.04 µM
CC50 (MV4-11 [24]): 0.353 µM

COc1ccc(/C=C(/C#N)c2cc(OC)c(OC)c(OC)c2)cc1O
GI50 (CCRF-CEM): < 0.01 µM
GI50 [1]: < 0.01 µM
GI50 (K562): < 0.01 µM
GI50 [2]: < 0.01 µM
GI50 [3]: < 0.01 µM
GI50 (SR): < 0.01 µM
GI50 (A549): < 0.01 µM
GI50 [5]: < 0.01 µM
GI50 (NCI-H23): < 0.01 µM
GI50 (NCI-H522): < 0.01 µM
GI50 [6]: 0.3 µM
GI50 [7]: < 0.01 µM
GI50 [8]: < 0.01 µM
GI50 [9]: < 0.01 µM
GI50 (HT-29): 0.32 µM
GI50 (KM12): < 0.01 µM
GI50 [10]: < 0.01 µM
GI50 [11]: < 0.01 µM
GI50 [12]: 0.01 µM
GI50 [13]: < 0.01 µM
GI50 [14]: < 0.01 µM
GI50 [15]: < 0.01 µM
GI50 (U-251): < 0.01 µM
GI50 [16]: < 0.01 µM
GI50 (M14): < 0.01 µM
GI50 (MDA-MB-435): < 0.01 µM
GI50 (SK-MEL-2): < 0.01 µM
GI50 (SK-MEL-28): < 0.01 µM
GI50 (SK-MEL-5): < 0.01 µM
GI50 [17]: < 0.01 µM
GI50 [18]: < 0.01 µM
GI50 [19]: < 0.01 µM
GI50 [20]: < 0.01 µM
GI50 (NCI/ADR-RES): < 0.01 µM
GI50 [21]: < 0.01 µM
GI50 (786-0): 0.02 µM
GI50 (A498): < 0.01 µM
GI50 (ACHN): < 0.01 µM
GI50 (CAKI-1): < 0.01 µM
GI50 [22]: < 0.01 µM
GI50 (MCF7): < 0.01 µM
GI50 (MDA-MB-231): < 0.01 µM
GI50 [23]: < 0.01 µM
GI50 (MDA-MB-468): < 0.01 µM
CC50 (MV4-11 [24]): 0.0025 µM
inhibition (MV4-11 [25]): Active
